# Experiments:
# CAKI-1 = assay: Antiproliferative activity against human Caki1 cells assessed as cell growth at 10 uM; type: functional; conditions: read-out: Activity
# Procedure, shortened: (§1)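 NCI 60 cell line panel, single-dose screen (10^-5 M) run by the developmental therapeutics program protocol. Results are given as growth percent of treated cells relative to untreated control cells for each line.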
# SNB-19 = assay: Antiproliferative activity against human SNB19 cells assessed as cell growth at 10 uM; type: functional; conditions: read-out: Activity; procedure, shortened: as §1
# HL-60(TB) = assay: Antiproliferative activity against human HL-60(TB) cells assessed as cell growth at 10 uM; type: functional; conditions: read-out: Activity
# Procedure, shortened: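 NCI Developmental Therapeutics Program 60-cell-line one-dose screen at 10^-5 M. Readout is growth percentage of treated cells relative to untreated control cells.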
# SF-268 = assay: Antiproliferative activity against human SF268 cells assessed as cell growth at 10 uM; type: functional; conditions: read-out: Activity; procedure, shortened: as §1
# SN12C = assay: Antiproliferative activity against human SN12C cells assessed as cell growth at 10 uM; type: functional; conditions: read-out: Activity; procedure, shortened: as §1
# 786-0 = assay: Antiproliferative activity against human 786-0 cells assessed as cell growth at 10 uM; type: functional; conditions: read-out: Activity; procedure, shortened: as §1
# U-251 = assay: Antiproliferative activity against human U251 cells assessed as cell growth at 10 uM; type: functional; conditions: read-out: Activity
# Procedure, shortened: (§2)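 NCI 60 cell line panel, single dose (10^-5 M), run per the Developmental Therapeutics Program protocol (one dose mean graph). Each result is the growth percentage of treated cells relative to untreated control cells.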
# [1] = molecular target: Telomerase reverse transcriptase (Homo sapiens) (UniProt O14746); assay: Inhibition of TERT in human H1299 cells assessed as residual transcriptional activity at 1 uM after 24 hrs by SEAP reporter gene assay; values are per cent of control
# Chain of Telomerase reverse transcriptase (Homo sapiens) (O14746 whole entry): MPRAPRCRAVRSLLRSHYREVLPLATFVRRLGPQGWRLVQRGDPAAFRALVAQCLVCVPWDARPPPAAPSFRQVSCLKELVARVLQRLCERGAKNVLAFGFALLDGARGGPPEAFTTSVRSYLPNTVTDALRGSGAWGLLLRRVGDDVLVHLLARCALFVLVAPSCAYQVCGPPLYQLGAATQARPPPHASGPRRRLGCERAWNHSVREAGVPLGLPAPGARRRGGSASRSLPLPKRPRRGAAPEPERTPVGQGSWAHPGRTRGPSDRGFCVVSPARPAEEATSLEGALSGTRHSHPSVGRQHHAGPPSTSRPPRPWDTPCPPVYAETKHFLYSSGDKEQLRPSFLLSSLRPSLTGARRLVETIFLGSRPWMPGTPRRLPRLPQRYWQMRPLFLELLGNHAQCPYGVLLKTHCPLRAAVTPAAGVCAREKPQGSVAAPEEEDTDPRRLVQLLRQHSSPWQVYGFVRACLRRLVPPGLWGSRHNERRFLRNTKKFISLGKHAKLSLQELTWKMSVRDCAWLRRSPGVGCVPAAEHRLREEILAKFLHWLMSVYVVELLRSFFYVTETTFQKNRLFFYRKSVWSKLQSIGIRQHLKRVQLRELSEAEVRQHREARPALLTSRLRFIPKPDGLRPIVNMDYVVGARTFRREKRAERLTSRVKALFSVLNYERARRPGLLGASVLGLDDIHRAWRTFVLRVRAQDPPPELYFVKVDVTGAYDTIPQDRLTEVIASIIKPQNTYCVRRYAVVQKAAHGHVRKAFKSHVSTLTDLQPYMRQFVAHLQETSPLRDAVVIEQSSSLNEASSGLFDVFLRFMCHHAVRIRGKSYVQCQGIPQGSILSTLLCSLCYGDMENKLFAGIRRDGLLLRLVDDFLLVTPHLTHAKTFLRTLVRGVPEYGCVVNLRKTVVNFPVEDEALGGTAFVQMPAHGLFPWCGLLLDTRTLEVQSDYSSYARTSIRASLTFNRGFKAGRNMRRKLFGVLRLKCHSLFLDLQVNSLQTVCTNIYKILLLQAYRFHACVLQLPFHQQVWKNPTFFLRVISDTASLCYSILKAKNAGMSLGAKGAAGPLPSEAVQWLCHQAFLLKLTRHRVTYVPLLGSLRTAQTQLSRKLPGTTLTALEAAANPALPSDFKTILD
# SK-OV-3 = assay: Antiproliferative activity against human SKOV3 cells assessed as cell growth at 10 uM; type: functional; conditions: read-out: Activity; procedure, shortened: as §1
# A498 = assay: Antiproliferative activity against human A498 cells assessed as cell growth at 10 uM; type: functional; conditions: read-out: Activity; procedure, shortened: as §1
# SK-MEL-2 = assay: Antiproliferative activity against human SK-MEL-2 cells assessed as cell growth at 10 uM; type: functional; conditions: read-out: Activity; procedure, shortened: as §1
# [2] = Cytotoxicity against human H1299 cells at 100 uM after 48 hrs by MTT assay; type: functional; conditions: NCI-H1299, 48 h
# Procedure, shortened: (§3)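 H1299 non-small cell lung cancer cells were grown in RPMI 1640 with 10% FBS, penicillin and streptomycin at 37 °C under 5% CO2. About 2 × 10³ cells per well were seeded and left 24 h. Compounds were dissolved fresh in DMSO, diluted into complete medium and applied for 48 h. MTT was then added for 4 h at 37 °C, followed by lysis buffer (20% SDS, 50% DMF) for 16 h, and absorbance was read at 550 nm.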
# HCT-15 = assay: Antiproliferative activity against human HCT15 cells assessed as cell growth at 10 uM; type: functional; conditions: read-out: Activity; procedure, shortened: as §1
# [3] = Cytotoxicity against human H1299 cells at 1 uM after 48 hrs by MTT assay; type: functional; conditions: NCI-H1299, 48 h; procedure, shortened: as §3
# SF-539 = assay: Antiproliferative activity against human SF539 cells assessed as cell growth at 10 uM; type: functional; conditions: read-out: Activity; procedure, shortened: as §1
# M14 = assay: Antiproliferative activity against human M14 cells assessed as cell growth at 10 uM; type: functional; conditions: read-out: Activity; procedure, shortened: as §1
# Malme-3M = assay: Antiproliferative activity against human MALME-3M cells assessed as cell growth at 10 uM; type: functional; conditions: read-out: Activity; procedure, shortened: as §1
# NCI-H522 = assay: Antiproliferative activity against human NCI-H522 cells assessed as cell growth at 10 uM; type: functional; conditions: read-out: Activity; procedure, shortened: as §1
# [4] = Cytotoxicity against human H1299 cells at 10 uM after 48 hrs by MTT assay; type: functional; conditions: NCI-H1299, 48 h; procedure, shortened: as §3
# HT-29 = assay: Antiproliferative activity against human HT-29 cells assessed as cell growth at 10 uM; type: functional; conditions: read-out: Activity; procedure, shortened: as §1
# SF-295 = assay: Antiproliferative activity against human SF295 cells assessed as cell growth at 10 uM; type: functional; conditions: read-out: Activity; procedure, shortened: as §1
# MDA-MB-435 = assay: Antiproliferative activity against human MDA-MB-435 cells assessed as cell growth at 10 uM; type: functional; conditions: read-out: Activity; procedure, shortened: as §1
# [5] = molecular target: Telomerase reverse transcriptase (Homo sapiens) (UniProt O14746); assay: Inhibition of TERT in human H1299 cells assessed as residual transcriptional activity at 10 uM after 24 hrs by SEAP reporter gene assay; values are per cent of control
# K562 = assay: Antiproliferative activity against human K562 cells assessed as cell growth at 10 uM; type: functional; conditions: read-out: Activity; procedure, shortened: as §1
# NCI-H23 = assay: Antiproliferative activity against human NCI-H23 cells assessed as cell growth at 10 uM; type: functional; conditions: read-out: Activity; procedure, shortened: as §1
# SR = assay: Antiproliferative activity against human SR cells assessed as cell growth at 10 uM; type: functional; conditions: read-out: Activity; procedure, shortened: as §2
# SNB-75 = assay: Antiproliferative activity against human SNB75 cells assessed as cell growth at 10 uM; type: functional; conditions: read-out: Activity; procedure, shortened: as §2
# HCT-116 = assay: Antiproliferative activity against human HCT116 cells assessed as cell growth at 10 uM; type: functional; conditions: read-out: Activity; procedure, shortened: as §1
# CCRF-CEM = assay: Antiproliferative activity against human CCRF-CEM cells assessed as cell growth at 10 uM; type: functional; conditions: read-out: Activity; procedure, shortened: as §1
# T47D = assay: Antiproliferative activity against human T47D cells assessed as cell growth at 10 uM; type: functional; conditions: read-out: Activity; procedure, shortened: as §2
# OVCAR-5 = assay: Antiproliferative activity against human OVCAR5 cells assessed as cell growth at 10 uM; type: functional; conditions: read-out: Activity; procedure, shortened: as §1
# SW-620 = assay: Antiproliferative activity against human SW620 cells assessed as cell growth at 10 uM; type: functional; conditions: read-out: Activity; procedure, shortened: as §2
# NCI/ADR-RES = assay: Antiproliferative activity against human NCI/ADR-RES cells assessed as cell growth at 10 uM; type: functional; conditions: read-out: Activity; procedure, shortened: as §1
# OVCAR-4 = assay: Antiproliferative activity against human OVCAR4 cells assessed as cell growth at 10 uM; type: functional; conditions: read-out: Activity; procedure, shortened: as §1
# PC-3 = assay: Antiproliferative activity against human PC3 cells assessed as cell growth at 10 uM; type: functional; conditions: read-out: Activity; procedure, shortened: as §1
# UACC-62 = assay: Antiproliferative activity against human UACC62 cells assessed as cell growth at 10 uM; type: functional; conditions: read-out: Activity; procedure, shortened: as §2
# SK-MEL-5 = assay: Antiproliferative activity against human SK-MEL-5 cells assessed as cell growth at 10 uM; type: functional; conditions: read-out: Activity; procedure, shortened: as §1
# NCI-H226 = assay: Antiproliferative activity against human NCI-H226 cells assessed as cell growth at 10 uM; type: functional; conditions: read-out: Activity; procedure, shortened: as §1
# [6] = Antiproliferative activity against human Hs 578T cells assessed as cell growth at 10 uM; type: functional; conditions: read-out: Activity; procedure, shortened: as §1
# OVCAR-3 = assay: Antiproliferative activity against human OVCAR-3 cells assessed as cell growth at 10 uM; type: functional; conditions: read-out: Activity; procedure, shortened: as §1
# HOP-62 = assay: Antiproliferative activity against human HOP62 cells assessed as cell growth at 10 uM; type: functional; conditions: read-out: Activity; procedure, shortened: as §1
# DU-145 = assay: Antiproliferative activity against human DU145 cells assessed as cell growth at 10 uM; type: functional; conditions: read-out: Activity; procedure, shortened: as §1
# SK-MEL-28 = assay: Antiproliferative activity against human SK-MEL-28 cells assessed as cell growth at 10 uM; type: functional; conditions: read-out: Activity; procedure, shortened: as §1
# EKVX = assay: Antiproliferative activity against human EKVX cells assessed as cell growth at 10 uM; type: functional; conditions: read-out: Activity; procedure, shortened: as §1
# MOLT-4 = assay: Antiproliferative activity against human MOLT4 cells assessed as cell growth at 10 uM; type: functional; conditions: read-out: Activity; procedure, shortened: as §1
# COLO 205 = assay: Antiproliferative activity against human COLO205 cells assessed as cell growth at 10 uM; type: functional; conditions: read-out: Activity; procedure, shortened: as §1
compound,measurement,setting,value
O=C1c2ccccc2C(=O)c2c1ccc1nc(-c3ccccc3)[nH]c21,growth at 10 µM,CAKI-1,51.9%
same,growth at 10 µM,SNB-19,102%
same,growth at 10 µM,HL-60(TB),99%
same,growth at 10 µM,SF-268,91.9%
same,growth at 10 µM,SN12C,87.5%
same,growth at 10 µM,786-0,111%
same,growth at 10 µM,U-251,97.1%
same,residual activity,[1],81%
same,growth at 10 µM,SK-OV-3,115%
same,growth at 10 µM,A498,77%
same,growth at 10 µM,SK-MEL-2,62.6%
same,viability at 100 µM,[2],34%
same,growth at 10 µM,HCT-15,86.3%
same,viability at 1 µM,[3],79%
same,growth at 10 µM,SF-539,96.2%
same,growth at 10 µM,M14,101%
same,growth at 10 µM,Malme-3M,74.5%
same,growth at 10 µM,NCI-H522,80.4%
same,viability at 10 µM,[4],72%
same,growth at 10 µM,HT-29,83.2%
same,growth at 10 µM,SF-295,73.6%
same,growth at 10 µM,MDA-MB-435,101%
same,residual activity,[5],78%
same,growth at 10 µM,K562,76%
same,growth at 10 µM,NCI-H23,91.7%
same,growth at 10 µM,SR,95.5%
same,growth at 10 µM,SNB-75,75.1%
same,growth at 10 µM,HCT-116,82.4%
same,growth at 10 µM,CCRF-CEM,86.3%
same,growth at 10 µM,T47D,65.1%
same,growth at 10 µM,OVCAR-5,109%
same,growth at 10 µM,SW-620,82.8%
same,growth at 10 µM,NCI/ADR-RES,90.2%
same,growth at 10 µM,OVCAR-4,73.4%
same,growth at 10 µM,PC-3,52.5%
same,growth at 10 µM,UACC-62,70.4%
same,growth at 10 µM,SK-MEL-5,65.2%
same,growth at 10 µM,NCI-H226,80.5%
same,growth at 10 µM,[6],30.4%
same,growth at 10 µM,OVCAR-3,69.2%
same,growth at 10 µM,HOP-62,109%
same,growth at 10 µM,DU-145,84.3%
same,growth at 10 µM,SK-MEL-28,60.4%
same,growth at 10 µM,EKVX,77.1%
same,growth at 10 µM,MOLT-4,88.3%
same,growth at 10 µM,COLO 205,92%
COc1cc(-c2nc3ccc4c(c3[nH]2)C(=O)c2ccccc2C4=O)ccc1O,growth at 10 µM,CAKI-1,134%
same,growth at 10 µM,SNB-19,97.4%
same,growth at 10 µM,HL-60(TB),123%
same,growth at 10 µM,SF-268,107%
same,growth at 10 µM,SN12C,102%
same,growth at 10 µM,786-0,109%
same,growth at 10 µM,U-251,103%
same,residual activity,[1],85%
same,growth at 10 µM,SK-OV-3,113%
same,growth at 10 µM,A498,122%
same,growth at 10 µM,SK-MEL-2,82.2%
same,viability at 100 µM,[2],38%
same,growth at 10 µM,HCT-15,103%
same,viability at 1 µM,[3],71%
same,growth at 10 µM,SF-539,102%
same,growth at 10 µM,M14,114%
same,growth at 10 µM,Malme-3M,107%
same,growth at 10 µM,NCI-H522,71.5%
same,viability at 10 µM,[4],70%
same,growth at 10 µM,HT-29,101%
same,growth at 10 µM,SF-295,127%
same,growth at 10 µM,MDA-MB-435,103%
same,residual activity,[5],50%
same,growth at 10 µM,K562,95.5%
same,growth at 10 µM,NCI-H23,103%
same,growth at 10 µM,SR,73.9%
same,growth at 10 µM,SNB-75,86%
same,growth at 10 µM,HCT-116,90.4%
same,growth at 10 µM,CCRF-CEM,94.7%
same,growth at 10 µM,T47D,83.9%
same,growth at 10 µM,OVCAR-5,97.1%
same,growth at 10 µM,SW-620,102%
same,growth at 10 µM,NCI/ADR-RES,103%
same,growth at 10 µM,OVCAR-4,83%
same,growth at 10 µM,PC-3,88.1%
same,growth at 10 µM,UACC-62,92.2%
same,growth at 10 µM,SK-MEL-5,88.1%
same,growth at 10 µM,NCI-H226,100%
same,growth at 10 µM,[6],167%
same,growth at 10 µM,OVCAR-3,125%
same,growth at 10 µM,HOP-62,116%
same,growth at 10 µM,DU-145,88.1%
same,growth at 10 µM,SK-MEL-28,132%
same,growth at 10 µM,EKVX,89.1%
same,growth at 10 µM,MOLT-4,96.4%
same,growth at 10 µM,COLO 205,101%
